Assay results of several laboratories.
Compare with care: the assays were run in different laboratories.
CDK4: Cyclin-dependent kinase 4 (CDK4, Homo sapiens, UniProt P11802)
CDK4 with cyclin D1: Cyclin-dependent kinase 4, with cyclin D1 (CDK4, Homo sapiens, UniProt P11802)
CDK4 with cyclin D3: Cyclin-dependent kinase 4, with cyclin D3 (CDK4, Homo sapiens, UniProt P11802)

SMILES | target | observed | technique | concentration | remaining binding [%]
CN(C)CC#Cc1ccc(OCCCc2sc(N3CCc4cccc(C(=O)Nc5nc6ccccc6s5)c4C3)nc2C(=O)O)c(F)c1 | CDK4 | cell-free assay | competition with immobilised ligand | 1 µM | 100
c1cnn2ncc(-c3ccnc(N4CCC45COC5)n3)c2c1 | CDK4 with cyclin D1 | binding | – | 1 µM | 81
FC(F)(F)Oc1cccc(-c2cnc3ccc(-c4ccncc4)nn23)c1 | CDK4 with cyclin D3 | cell-free assay | competition with immobilised ligand | 5 µM | 57
COc1ncc2cc3ccccc3nc2c1C#N | CDK4 with cyclin D1 | cell-free assay | competition with immobilised ligand | 5 µM | 82
Cc1cnc(Nc2ccc(C(=O)N3CCC(N4CCCC4)CC3)cc2)nc1-c1cc2ccccc2s1 | CDK4 with cyclin D1 | binding | competition with immobilised ligand | 1 µM | 1.7
COc1cnc(Nc2cccc(S(N)(=O)=O)c2)nc1N1CCN(c2ccccc2)CC1 | CDK4 | binding | competition with immobilised ligand | 1 µM | 76
O=C(NCC1CCOCC1)c1n[nH]cc1NC(=O)c1c(F)cccc1F | CDK4 with cyclin D3 | binding | competition with immobilised ligand | 1 µM | 20
C[C@H](c1ccc(F)cc1)N(Cc1cccc(C(=O)O)c1)C(=O)c1cnc2ccccc2c1 | CDK4 with cyclin D1 | cell-free assay | competition with immobilised ligand | 1 µM | 100
O=C(c1ccc(Nc2ncc(Cl)c(-c3ccc(Cl)s3)n2)cc1)N1CCC(N2CCCC2)CC1 | CDK4 | binding | competition with immobilised ligand | 1 µM | 1.3
N[C@@H]1CCN(c2nccc(-c3cnn4ncccc34)n2)C1 | CDK4 with cyclin D1 | binding | – | 1 µM | 100
c1cncc(-c2cccc(Nc3nccc(NC4CCCCC4)n3)c2)c1 | CDK4 with cyclin D3 | binding | competition with immobilised ligand | 10 µM | 86
O=C(Nc1c[nH]nc1C(=O)NC1CCNCC1)c1cc(F)cc(F)c1 | CDK4 with cyclin D3 | binding | competition with immobilised ligand | 1 µM | 98
O=C(c1ccc(Nc2nccc(-c3cc4ccccc4s3)n2)cc1)N1CCC(N2CCCC2)CC1 | CDK4 with cyclin D1 | binding | competition with immobilised ligand | 1 µM | 25
C[C@@H]1CN(c2cc(-c3nn(C)c4ccc(OC5(C)CC5)cc34)ncn2)C[C@H](C)O1 | CDK4 with cyclin D3 | cell-free assay | competition with immobilised ligand | 1 µM | 71
CCN1CCN(Cc2ccc(C(=O)Nc3ccc(C)c(Oc4ccc5c(c4)CC(=O)N5)c3)cc2C(F)(F)F)CC1 | CDK4 with cyclin D1 | binding | competition with immobilised ligand | 1 µM | 79
CN(c1nccc(-c2cnn3ncccc23)n1)C1CC1 | CDK4 with cyclin D3 | binding | – | 1 µM | 100
C[C@@H](c1ccc(-n2cnc3c(N)ncnc32)cc1)N1CCc2nn(C)c(Cc3ccccc3)c2C1=O | CDK4 with cyclin D1 | binding | competition with immobilised ligand | 0.1 µM | 73

SMILES | target | observed | technique | concentration | remaining binding [%]
O=S(=O)(NC1CCC(c2cc(F)ccc2F)(S(=O)(=O)c2ccc(Cl)cc2)CC1)C(F)(F)F (stereo not drawn) | CDK4 with cyclin D3 | cell-free assay | competition with immobilised ligand | 1 µM | 91
CNC(=O)[C@@H]1CC[C@@H](n2c(-c3ccc4cnccc4c3)nc3ccc(C(=O)NCc4cccc(C(N)=O)c4)cc32)C1 | CDK4 with cyclin D3 | binding | competition with immobilised ligand | 1 µM | 100
O=C(c1ccc(Nc2ncc(Cl)c(-c3cc4ccccc4s3)n2)cc1)N1CCC(N2CCCC2)CC1 | CDK4 with cyclin D3 | binding | competition with immobilised ligand | 1 µM | 0.8
c1ccc(N2CCN(Cc3nc4ccccc4[nH]3)CC2)nc1 | CDK4 | binding | competition with immobilised ligand | 1 µM | 100
Cc1cnn2ncc(-c3ccnc(N(C)C)n3)c2c1 | CDK4 | binding | – | 1 µM | 95
COc1cc(-c2cn(C3CCc4ccccc4N(CC(F)(F)F)C3=O)nn2)ccc1-n1ccc(C)n1 (stereo not drawn) | CDK4 | cell-free assay | competition with immobilised ligand | 1 µM | 53
CN(C)c1ncc(F)c(-c2cnn3ncccc23)n1 | CDK4 with cyclin D3 | binding | – | 1 µM | 91
O=C(NCCCN1CCOCC1)c1ccc(Nc2nccc(-c3cc4ccccc4s3)n2)cc1 | CDK4 | binding | competition with immobilised ligand | 1 µM | 55
CN(C)c1nccc(-c2cnn3ncccc23)n1 | CDK4 with cyclin D3 | binding | – | 1 µM | 100
Cc1nccc(COC(=O)N2C[C@@H]3[C@@H](CNC(=O)c4ccc5[nH]nnc5c4)[C@@H]3C2)n1 | CDK4 with cyclin D3 | cell-free assay | competition with immobilised ligand | 1 µM | 78
C[C@@H]1CCN(c2nccc(-c3cnn4ncccc34)n2)C1 | CDK4 with cyclin D1 | binding | – | 1 µM | 88
O=C(NCCCN1CCOCC1)c1ccc(Nc2ncc(Cl)c(-c3ccc(Cl)s3)n2)cc1 | CDK4 with cyclin D3 | binding | competition with immobilised ligand | 1 µM | 8.4
Cc1nc(N2CC[C@@H](O)C2)ncc1-c1cc(C(F)(F)F)cc2[nH]ncc12 | CDK4 | binding | competition with immobilised ligand | 1 µM | 63
C=CC(=O)N1CCC(C(=O)NCC(=O)N2CCN(c3nc(-c4cnc(N)nc4C(F)F)nc(N4CCOCC4)n3)CC2)CC1 | CDK4 with cyclin D1 | binding | competition with immobilised ligand | 1 µM | 83
COc1cnc(Nc2cccc(S(N)(=O)=O)c2)nc1N1CCN(c2ccccc2)C(=O)C1 | CDK4 | binding | competition with immobilised ligand | 1 µM | 99
Nc1ncc2c(n1)-c1c([nH]c3ccc(C#CC4CC4)cc13)CCCC2 | CDK4 with cyclin D1 | binding | competition with immobilised ligand | 1 µM | 93
